This sample holds only a part of the variants without activity.
B1: tRNA (parent)
chain: GUUCCGUUGGCGUAAUGGUAACGCGUCUCCCUCCUAAGGAGAAGACUGCGGGUUCGAGUCCCGUACGGAACG

Variants of: B1
Experiment: yeast fitness relative to wild type (ratio to wild type); higher = fitter; tRNA-Arg(CCU), competitive growth, 37 C, YPD
Summary of the method: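 Amplicons of the tRNA-Arg(CCU) gene were sequenced, 100-nucleotide paired-end, from the start population and from each end population of a pooled yeast competition. The competition, in six parallel replicates, lasted 24 hours in YPD at 37°C. Fitness relative to wild type was calculated from changes in genotype frequencies. Genotypes had to have ≥ 100 starting reads, and estimates < 0.5 were set to 0.5.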

| Variant | yeast fitness |
| --- | --- |
| GUGCCGUUGGUGUAAUGGCUACGCGUCUCCCUCCUAAGGAGAUGACUGCGGGUUCGAGUCCGGUAAGGCACG [U3G C11U U19C A20U A43U C62G C66A A69C] | ≤ 0.5 |
| GUUCCGUUGGCGUAAUGGAAACGCGUCUCCCUCCUAAGGUGAAGACUGCGGGUUCGAGUCCCGUACGGAACG [U19A A40U] | 1.07 |
| GUUCCAUUCGGGUAAUGGUAACGCGUCUCCCUCUUAAGGAGAAGACUGCGGGUUCGGGUCCCGUACGGAACG [G6A G9C C11G C34U A57G] | 0.54 |
| GUUCCGUUGGCGCAAUGGUAACGCGUCUCCCUCCUAAGGAGAAGACUCCGGGUUCGGGUCCCGUACGGAACG [U13C G48C A57G] | ≤ 0.5 |
| GUUCCGUUGGCGUAAUGGUAACGCGUCUCCCCCCUAAGGAGAAGACUGCGGGUUCGAGUCCCGGACGGAACG [U32C U64G] | 0.754 |
| GUUCCGUUGGCGUAAUGGUAACGCGUCUCCCUUCUAAGGCGAAGCCUGCGGGUUCGAGGUCCGUACGGAACG [C33U A40C A45C U59G C60U] | ≤ 0.5 |
| GUUCCGUUGGCGUUAUGCUAACGCGUCUCCCUCCUAAGCAGAAGACUGGGGGUUCGAGUCCCGUACGGAACG [A14U G18C G39C C49G] | ≤ 0.5 |
| GUUCCGUUGGCGUAGAGGUGACGCGUCACACUACUUAGGAGAAGACUGCGGGUUCGAGUCCCGUACGGCACG [A15G U16A A20G U28A C30A C33A A36U A69C] | ≤ 0.5 |
| GUUCCGUUGGAGUAACGCUAACGCGUCUCCCUCCUAAGGAGAAGCCUGCGGGUUCGCGUCCCGUACGAAACG [C11A U16C G18C A45C A57C G68A] | ≤ 0.5 |
| GUUCCGUUGGCGUAAUGGUAACGCGUCUCCCUCCUAACGAGCAGACUGAGGGUUCGAGUCCCGUACGGAACG [G38C A42C C49A] | ≤ 0.5 |
| GUUCUGUUGGCGUAAUGGUAACGCGUCUCCUUCCUAAGGAGAAGAUUGCGAGUUCGAGUCCCGUACGGAACG [C5U C31U C46U G51A] | 0.69 |
| GUUCCGUUGGCCUAAUGGUAACGCGUAUCCCUCCUAGGGAGAAGACUGUGGGUUCGAGUCCCAUACGGAACG [G12C C27A A37G C49U G63A] | ≤ 0.5 |
| GUUCCGCUGGCGUAAUGGUAACGCGUCACCCUCCUAAGGAGAAGACUCCGGGUUCGAGUCCCGUACGGUUCG [U7C U28A G48C A69U A70U] | ≤ 0.5 |
| GUUCCGUUGGCGUAAUGGUAACCCGUCUCCCUCCUAAGGAGAAGACUGCCGGUUCGAGUCCCCUACAGAACG [G23C G50C G63C G67A] | 0.64 |
| GUUCCGUUGGUGUAAUCGUACCGAGUCUCCCUCCUAAGGAAAAGAGUGCGGGUUCGAGUCACGUACGGAACG [C11U G17C A21C C24A G41A C46G C61A] | ≤ 0.5 |
| GUUCCGUUGGCGUAAUGGUAACGCGUCUCCCUCCGAAGGAGAAGUCUGCGGGUUCGCGUCCCGUACGGAACG [U35G A45U A57C] | ≤ 0.5 |
| GUGCCGUUGGCGUAAUGGUAACGAGUCUCUCUCCUAAGGAGAAGACUGCGGGUUCGCGUCCCGUACGGUACG [U3G C24A C30U A57C A69U] | ≤ 0.5 |
| GUUCCGUUGGCGUAGUGGUAACGCGUGUCCCUCCUAAGGAGAAGACUGCGGGUUUGAGUCCCGUACGGAACG [A15G C27G C55U] | ≤ 0.5 |
| GGUCAGUUGGCGUAAUGGUAACGCGUCUCCCUCCUAAGGAGAAGACUGCGGGUUCGAGUCCCGUACGGACCG [U2G C5A A70C] | ≤ 0.5 |

| Variant | yeast fitness |
| --- | --- |
| GUUCCGUUCGCCUAAUGGUAACGCGUCUCCAUCCUAAGGUGAAGACUGCGGGUUCGAGUCCCGUACAGAACG [G9C G12C C31A A40U G67A] | 0.557 |
| GUUCCGUUGGCGUAAUGGUAACGCGUCUCCCUUCUAAGCAGAAGACUGCGGGUUCGUGUCCCGUACGGAACG [C33U G39C A57U] | 0.643 |
| GUUCCGUUGGCGUAAUGGUAAUGCGUCUCCCUCCUAAGGAGAAGACUACGGGUUCAAGUUCCGUACGGAACG [C22U G48A G56A C60U] | ≤ 0.5 |
| GUUCCGUUGAGGUAAUGGUAACGCGUCUCCCUCCUAAGGAGAAGACUGCGGGUUCGAGUCCCGUACGGAACG [G10A C11G] | 0.565 |
| GUUCCGUUGGCGUAAUGGUAACGCGUCUCCCUCCUCAGGAGAAGACUGCCGGUUCGAGUCCCCUACGGAACG [A36C G50C G63C] | 0.652 |
| GUUCCGUUGGCGUAAUGGUAACGCGUCUCACUCCUAAGGUCAAGACUGCGGGUUCGAGUCGCCUACGGAACG [C30A A40U G41C C61G G63C] | ≤ 0.5 |
| GUUCCGUUGGCGUAAUGGUAACGAGUCUCCCUCCUAAGGAGUAGACUGCGGGUUCGAGUCCCGUACGGAACG [C24A A42U] | 0.659 |
| GUUCCGUUGGUCUAAUGGUAACGCGUCUCCCUCCUAAGGAGAAGAAUGCGGGUUCGAGUCCCGUACGGAACG [C11U G12C C46A] | ≤ 0.5 |
| GUUCGGUUAGCGUAAUGGUAACGCGUGUCCCUCCUAAGGAGAAGACUGCGGGUUCGAGUCUCGUACGGAACG [C5G G9A C27G C61U] | ≤ 0.5 |
| GUUCUGUUGGCGUAAUGGUAACGCGUCUACCUCCUAAGGAGAAGACUGCGGGUUCGUGUCCCGUACGGCACG [C5U C29A A57U A69C] | ≤ 0.5 |
| GUUCCGUUGGCGUAAUGGUAACGCGUCGCCCUCCUAAGGAGAAGACUACGGGUUCGAGUCCCGUACCGGACG [U28G G48A G67C A69G] | ≤ 0.5 |
| GUUCCGUUGGCGUAAUGGUAACGCGUCUCCCUCCCAAGGCGAAGACUGCGGGUUCGAGUCGCGUACGGAACG [U35C A40C C61G] | ≤ 0.5 |
| GUUGCGUAGGCAUAAUGGUAACGCGUCUCCCUCCUAAGGAGGAAACUGCGGGUUCGAGUCCCGCACGGAACG [C4G U8A G12A A42G G44A U64C] | ≤ 0.5 |
| GUUCCGUCGGCGUCAUGGUAACGCGUCUCCCUCCUAAGGAGAGGACUGCGGGUUCGAGUCCCGUACGGAACG [U8C A14C A43G] | ≤ 0.5 |
| GUUCCCUUGGCGUAAUAGUAACGCGUCUCUCUCCUAAGGAGCGGACUGCGGGUUCGAGUCCCGUACGGAACG [G6C G17A C30U A42C A43G] | ≤ 0.5 |
| GUUCCGUUGGCGUAAUGGUAACGCGUCUCCAUCCUAAGGAGAAGACUGCGGGUUCGUGUCCCGUACGGUACG [C31A A57U A69U] | ≤ 0.5 |
| GUUCCGUUGGCGUUAUGGUAACGCGUCUCCCUCCUAAGGAGAAGACUGCGGAUUCGAGUCCCCUACCGUACG [A14U G52A G63C G67C A69U] | ≤ 0.5 |
| GUUCCGUUGGCCUAAUGGUCACGCGUCUCCCUCCUGAGGAGAAGACUGCGGGUUCGAGUCCCGUACGGAACG [G12C A20C A36G] | 0.581 |
| GUUCCGUGGGGGUAAUGGUAACGCGUCUCCCACCUAAGGAGAAGACUGCGGGUUCGUGUACCGUACGCAACG [U8G C11G U32A A57U C60A G68C] | ≤ 0.5 |
